Source: ChEMBL document CHEMBL4400523, “Synthesis of novel pyrido[1,2-c]pyrimidine derivatives with rigidized tryptamine moiety as potential SSRI and 5-HT1A receptor ligands” (Eur J Med Chem, 2019)
pKi: −log10 of the molar value.

Legend:
Mus musculus [1] = test: Induction of hypothermia in CD-1 mouse assessed as change in body temperature at 15 mg/kg, ip measured after 90 mins by thermometric method (reference value: -0.1 to 0.1 deg C); format: functional, organism-based
Outline: (§1)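 Male CD-1 mice (23–40 g), 6–8 per dose, given compound ip in 10% aqueous DMSO (10 mL/kg). Rectal temperature was read by thermometer 30, 60, 90 and 120 min after dosing. Results are expressed as change from basal temperature at experiment start. Analysis by Dunnett's test.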

[2] = molecular target: Sodium-dependent serotonin transporter (Rattus norvegicus, UniProt P31652); test: Displacement of [3H]-citalopram from SERT in rat cortex tissue measured after 60 mins by microbeta scintillation counting analysis
Chain of Sodium-dependent serotonin transporter (P31652 whole entry): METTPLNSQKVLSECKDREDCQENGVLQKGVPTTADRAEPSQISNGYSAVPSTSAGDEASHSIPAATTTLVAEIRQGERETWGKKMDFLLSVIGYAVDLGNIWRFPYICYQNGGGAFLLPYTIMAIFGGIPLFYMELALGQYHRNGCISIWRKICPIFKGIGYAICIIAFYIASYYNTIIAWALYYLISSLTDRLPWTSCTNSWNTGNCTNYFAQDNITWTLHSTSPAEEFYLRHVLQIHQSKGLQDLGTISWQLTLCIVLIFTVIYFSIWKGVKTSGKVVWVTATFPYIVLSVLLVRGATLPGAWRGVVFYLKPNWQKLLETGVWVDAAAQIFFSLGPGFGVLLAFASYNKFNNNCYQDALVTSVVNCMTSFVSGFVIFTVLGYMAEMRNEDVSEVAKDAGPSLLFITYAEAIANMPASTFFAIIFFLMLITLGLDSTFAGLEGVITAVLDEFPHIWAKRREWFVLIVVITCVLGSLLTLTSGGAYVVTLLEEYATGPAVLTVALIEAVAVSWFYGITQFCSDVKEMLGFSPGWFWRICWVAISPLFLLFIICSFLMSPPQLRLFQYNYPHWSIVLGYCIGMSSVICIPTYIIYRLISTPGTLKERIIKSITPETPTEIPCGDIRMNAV
Outline: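 Rat cortex tissue suspension with 1.0 nM [3H]-citalopram in 50 mM Tris pH 7.7, 150 mM NaCl, 5 mM KCl. Incubated 60 min at 24 °C, in duplicate. GF/B filtration, scintillation counting. One-site fit, Ki via Cheng–Prusoff with in-house Kd.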

D(2) dopamine receptor = D(2) dopamine receptor (Homo sapiens, UniProt P14416); test: Displacement of [3H]-raclopride from recombinant human D2 receptor expressed in HEK293 cells measured after 1 hr by microbeta scintillation counting analysis; format: cell-based
Chain of D(2) dopamine receptor (P14416 whole entry): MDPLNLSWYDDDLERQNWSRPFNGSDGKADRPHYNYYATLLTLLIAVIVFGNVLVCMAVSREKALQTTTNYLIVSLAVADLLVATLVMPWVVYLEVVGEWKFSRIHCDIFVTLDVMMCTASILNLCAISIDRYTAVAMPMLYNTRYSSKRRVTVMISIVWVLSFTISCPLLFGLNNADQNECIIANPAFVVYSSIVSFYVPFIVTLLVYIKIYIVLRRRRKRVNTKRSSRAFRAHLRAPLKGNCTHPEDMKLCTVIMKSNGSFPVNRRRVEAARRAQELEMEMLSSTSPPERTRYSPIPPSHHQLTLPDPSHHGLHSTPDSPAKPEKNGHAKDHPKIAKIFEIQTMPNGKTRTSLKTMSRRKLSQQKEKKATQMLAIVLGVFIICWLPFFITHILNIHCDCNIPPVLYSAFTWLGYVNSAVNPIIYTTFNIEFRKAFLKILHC

Mus musculus [3] = test: Induction of hypothermia in CD-1 mouse assessed as change in body temperature at 15 mg/kg, ip measured after 120 mins by thermometric method (reference value: -0.1 to 0.1 deg C); format: functional, organism-based; outline: as §1
Mus musculus [4] = test: Induction of hypothermia in CD-1 mouse assessed as change in body temperature at 15 mg/kg, ip measured after 30 mins by thermometric method (Rvb <= 0.4 deg C); format: functional, organism-based; outline: as §1
Mus musculus [5] = test: Induction of hypothermia in CD-1 mouse assessed as change in body temperature at 20 mg/kg, ip measured after 120 mins by thermometric method; format: functional, organism-based; outline: as §1
[6] = Half life in human liver microsomes at 1 uM by LC-MS analysis; format: ADME, Microsome
Outline: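 Compound at 1 μM incubated at 37 °C with 1 mg/mL pooled human liver microsomes and 100 μM NADPH in 0.1 M potassium phosphate pH 7.4, after 5-min preincubation. Samples taken at 0, 5, 10, 15, 30 min and quenched in ice-cold acetonitrile with buspirone internal standard. No-NADPH controls were run. Parent measured by LC-ESI(+)-MS of [M+H+]; half-life reported.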

Mus musculus [7] = test: Induction of hypothermia in CD-1 mouse assessed as change in body temperature at 20 mg/kg, ip measured after 60 mins by thermometric method; format: functional, organism-based; outline: as §1
[8] = molecular target: T1, 5-hydroxytryptamine receptor 1A (Homo sapiens, UniProt P08908); test: Displacement of [3H]-8-OH-DPAT from recombinant human 5HT1A receptor expressed in CHO cell membranes measured after 60 mins by microbeta scintillation counting analysis
T1 sequence (P08908 whole entry): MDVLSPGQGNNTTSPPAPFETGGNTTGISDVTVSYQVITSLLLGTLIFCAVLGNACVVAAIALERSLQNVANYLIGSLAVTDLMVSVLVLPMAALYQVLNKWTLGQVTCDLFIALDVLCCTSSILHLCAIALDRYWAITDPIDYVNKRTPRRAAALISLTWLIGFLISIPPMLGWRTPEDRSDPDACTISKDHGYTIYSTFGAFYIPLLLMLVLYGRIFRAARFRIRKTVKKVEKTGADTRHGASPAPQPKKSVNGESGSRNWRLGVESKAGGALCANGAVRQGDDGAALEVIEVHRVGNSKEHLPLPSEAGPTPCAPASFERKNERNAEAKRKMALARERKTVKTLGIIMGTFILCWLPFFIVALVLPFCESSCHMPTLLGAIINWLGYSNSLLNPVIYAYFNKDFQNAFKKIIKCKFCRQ

Mus musculus [9] = test: Induction of hypothermia in CD-1 mouse assessed as change in body temperature at 20 mg/kg, ip measured after 90 mins by thermometric method; format: functional, organism-based; outline: as §1
Mus musculus [10] = test: Induction of hypothermia in CD-1 mouse assessed as change in body temperature at 17.5 mg/kg, ip measured after 60 mins by thermometric method (reference value: 0.1 deg C); format: functional, organism-based; outline: as §1
Mus musculus [11] = test: Induction of hypothermia in CD-1 mouse assessed as change in body temperature at 5 mg/kg, ip measured after 90 mins by thermometric method; format: functional, organism-based; outline: as §1
Mus musculus [12] = test: Induction of hypothermia in CD-1 mouse assessed as change in body temperature at 20 mg/kg, ip measured after 30 mins by thermometric method; format: functional, organism-based; outline: as §1
Mus musculus [13] = test: Induction of hypothermia in CD-1 mouse assessed as change in body temperature at 15 mg/kg, ip measured after 60 mins by thermometric method (reference value: 0.1 deg C); format: functional, organism-based; outline: as §1
Mus musculus [14] = test: Induction of hypothermia in CD-1 mouse assessed as change in body temperature at 17.5 mg/kg, ip measured after 120 mins by thermometric method (reference value: -0.1 to 0.1 deg C); format: functional, organism-based; outline: as §1
Mus musculus [15] = test: Induction of hypothermia in CD-1 mouse assessed as change in body temperature at 17.5 mg/kg, ip measured after 90 mins by thermometric method (reference value: -0.1 to 0.1 deg C); format: functional, organism-based; outline: as §1
Mus musculus [16] = test: Induction of hypothermia in CD-1 mouse assessed as change in body temperature at 5 mg/kg, ip measured after 120 mins by thermometric method; format: functional, organism-based; outline: as §1
Mus musculus [17] = test: Induction of hypothermia in CD-1 mouse assessed as change in body temperature at 17.5 mg/kg, ip measured after 30 mins by thermometric method (Rvb <= 0.4 deg C); format: functional, organism-based; outline: as §1
[18] = molecular target: 5-hydroxytryptamine receptor 6 (Homo sapiens, UniProt P50406); test: Displacement of [3H]-LSD from recombinant human 5HT6 receptor expressed in HEK293 cells measured after 1 hr by microbeta scintillation counting analysis; format: cell-based
Chain of 5-hydroxytryptamine receptor 6 (P50406 whole entry): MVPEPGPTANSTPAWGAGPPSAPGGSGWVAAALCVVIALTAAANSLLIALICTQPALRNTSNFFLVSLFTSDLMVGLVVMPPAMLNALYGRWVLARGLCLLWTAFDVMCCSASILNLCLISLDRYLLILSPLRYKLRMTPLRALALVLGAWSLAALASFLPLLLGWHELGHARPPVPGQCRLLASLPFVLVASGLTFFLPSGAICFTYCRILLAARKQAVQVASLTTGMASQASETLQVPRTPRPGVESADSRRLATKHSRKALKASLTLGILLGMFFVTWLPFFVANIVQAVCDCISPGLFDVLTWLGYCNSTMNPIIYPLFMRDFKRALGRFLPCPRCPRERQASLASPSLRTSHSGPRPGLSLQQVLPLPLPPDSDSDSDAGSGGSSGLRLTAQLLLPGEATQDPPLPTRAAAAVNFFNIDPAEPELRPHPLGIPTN

[19] = molecular target: 5-hydroxytryptamine receptor 2A (Homo sapiens, UniProt P28223); test: Displacement of [3H]-ketanserin from recombinant human 5HT2A receptor expressed in HEK293 cells measured after 1.5 hrs by microbeta scintillation counting analysis; format: cell-based
Chain of 5-hydroxytryptamine receptor 2A (P28223 whole entry): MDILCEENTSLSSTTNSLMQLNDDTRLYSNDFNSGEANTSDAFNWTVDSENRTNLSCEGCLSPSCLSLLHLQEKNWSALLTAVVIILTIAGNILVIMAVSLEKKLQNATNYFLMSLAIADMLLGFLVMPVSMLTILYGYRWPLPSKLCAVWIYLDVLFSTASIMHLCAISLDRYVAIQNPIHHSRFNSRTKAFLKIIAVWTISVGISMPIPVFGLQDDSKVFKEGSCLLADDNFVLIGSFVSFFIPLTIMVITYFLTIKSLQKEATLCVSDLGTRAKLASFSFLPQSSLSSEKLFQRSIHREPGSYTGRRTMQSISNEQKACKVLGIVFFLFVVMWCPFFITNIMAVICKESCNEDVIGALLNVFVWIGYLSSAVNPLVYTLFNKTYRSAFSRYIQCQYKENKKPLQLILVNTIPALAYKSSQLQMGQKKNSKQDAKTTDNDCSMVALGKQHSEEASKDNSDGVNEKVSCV

Mus musculus [20] = test: Induction of hypothermia in CD-1 mouse assessed as change in body temperature at 5 mg/kg, ip measured after 30 mins by thermometric method; format: functional, organism-based; outline: as §1
Mus musculus [21] = test: Induction of hypothermia in CD-1 mouse assessed as change in body temperature at 5 mg/kg, ip measured after 60 mins by thermometric method; format: functional, organism-based; outline: as §1
[22] = molecular target: 5-hydroxytryptamine receptor 7 (Homo sapiens, UniProt P34969); test: Displacement of [3H]-5-CT from recombinant human 5HT7 receptor expressed in HEK293 cells measured after 1 hr by microbeta scintillation counting analysis; format: cell-based
Chain of 5-hydroxytryptamine receptor 7 (P34969 whole entry): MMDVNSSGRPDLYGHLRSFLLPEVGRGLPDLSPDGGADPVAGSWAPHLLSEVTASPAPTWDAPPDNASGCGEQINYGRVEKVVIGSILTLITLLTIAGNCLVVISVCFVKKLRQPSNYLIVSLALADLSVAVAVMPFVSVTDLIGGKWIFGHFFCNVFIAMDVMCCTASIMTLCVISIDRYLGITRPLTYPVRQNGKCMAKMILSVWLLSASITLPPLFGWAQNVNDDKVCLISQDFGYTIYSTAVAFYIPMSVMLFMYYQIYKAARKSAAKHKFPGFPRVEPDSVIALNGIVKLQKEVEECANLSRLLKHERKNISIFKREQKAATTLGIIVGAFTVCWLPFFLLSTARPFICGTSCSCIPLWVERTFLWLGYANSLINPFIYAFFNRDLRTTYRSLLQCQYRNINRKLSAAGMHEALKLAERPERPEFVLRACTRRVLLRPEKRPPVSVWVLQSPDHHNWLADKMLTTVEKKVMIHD

- pKi [2]: 7.07
- pKi (D(2) dopamine receptor): 4.95
- half-life at 1 µM [6]: 3.31 min
- pKi [8]: 7.21
- pKi [18]: 6.16
- pKi [19]: 6.50
- pKi [22]: 6.02
SMILES: COc1ccc(-c2c(=O)n(CCCCN3CCCC(c4c[nH]c5ccc(OC)cc45)C3)c(=O)n3ccccc23)cc1 (stereo not drawn)
- deltaT (Mus musculus [1]): 0.3 °C
- deltaT (Mus musculus [3]): 0.2 °C
- deltaT (Mus musculus [4]): -0.5 °C
- deltaT (Mus musculus [5]): 0 °C
- deltaT (Mus musculus [7]): -1 °C
- deltaT (Mus musculus [9]): 0.1 °C
- deltaT (Mus musculus [10]): -0.2 °C
- deltaT (Mus musculus [11]): 0.2 °C
- deltaT (Mus musculus [12]): -2.4 °C
- deltaT (Mus musculus [13]): 0.2 °C
- deltaT (Mus musculus [14]): 0.1 °C
- deltaT (Mus musculus [15]): -0.1 °C
- deltaT (Mus musculus [16]): -0.2 °C
- deltaT (Mus musculus [17]): -0.6 °C
- deltaT (Mus musculus [20]): -0.2 °C
- deltaT (Mus musculus [21]): 0.2 °C
